Laboratory results reported in ChEMBL document CHEMBL1811851, “Identification of a potent, state-dependent inhibitor of Nav1.7 with oral efficacy in the formalin model of persistent pain” (J Med Chem, 2011).
Values after ≈ are worked out from the molar mass of the structure shown.

Tests used:
LLC-PK1 [1] = experiment: Apparent permeability of the compound from basolateral to apical direction in pig LLC-PK1 cells expressing human MDR1; type: ADME, cell-based, Sus scrofa
In short: (§1)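 MDR1-LLC-PK1 pig kidney cells expressing human MDR1; compound at 5 μM with 0.1% BSA; apparent permeability measured apical-to-basolateral and basolateral-to-apical.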

[2] = Aqueous solubility of the compound in PBS pH 7.4; type: physicochemical
[3] = Aqueous solubility of the compound in SIF pH 6.8; type: physicochemical
LLC-PK1 [4] = experiment: Apparent permeability of the compound from apical to basolateral direction in pig LLC-PK1 cells expressing human MDR1; type: ADME, cell-based, Sus scrofa; in short: as §1
[5] = Aqueous solubility of the compound in 0.01 N HCl; type: physicochemical
[6] = AUC in Sprague-Dawley rat at 0.5 mg/kg, iv; type: ADME, organism-based; design: dose 0.5 mg/kg, route intravenous; settings: plasma
In short: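 Male Sprague-Dawley rats dosed intravenously at 0.5 mg/kg in 0.5 mL/kg of 100% DMSO; pharmacokinetic parameters derived from plasma exposure.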

[7] = Oral bioavailability in Sprague-Dawley rat at 2 mg/kg; type: ADME, organism-based; settings: in vivo
In short: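 Male Sprague-Dawley rats; oral dose 2 mg/kg in 10 mL/kg vehicle (30% hydroxypropyl-β-cyclodextrin pH 2.2 with methanesulfonic acid, or 1% Tween 80/2% HPMC pH 2.2 with HCl), compared with 0.5 mg/kg iv in DMSO.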

Rattus norvegicus [8] = experiment: Plasma concentration in Sprague-Dawley rat at 10 mg/kg, po by open-field test; type: ADME, organism-based; design: dose 10 mg/kg, route oral; settings: in vivo
In short: (§2)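 Naive rats given oral doses of 3–30 mg/kg (n = 8 per dose), timed so recording began at the same post-dose interval as the formalin test; open-field photobeam beam breaks binned every 5 min and totalled; plasma drug measured; one-way ANOVA with Dunnett's versus vehicle.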

Rattus norvegicus [9] = experiment: Plasma concentration in formalin-induced Sprague-Dawley rat at 10 mg/kg, po by open-field test; type: ADME, organism-based; design: dose 10 mg/kg, route oral; settings: in vivo
In short: (§3)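 Rats dosed orally 2 h before formalin; plasma sampled right after the formalin test (3 h post-dose) for total drug concentration.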

Rattus norvegicus [10] = experiment: Plasma concentration in Sprague-Dawley rat at 3 mg/kg, po by open-field test; type: ADME, organism-based; design: dose 3 mg/kg, route oral; settings: in vivo; in short: as §2
Plasma = experiment: Unbound plasma concentration in Sprague-Dawley rat at 3 mg/kg, po; type: ADME, organism-based; design: dose 3 mg/kg, route oral; settings: in vivo
Rattus norvegicus [11] = experiment: Plasma concentration in formalin-induced Sprague-Dawley rat at 20 mg/kg, po by open-field test; type: ADME, organism-based; design: dose 20 mg/kg, route oral; settings: in vivo; in short: as §3
Rattus norvegicus [12] = experiment: Plasma concentration in formalin-induced Sprague-Dawley rat at 3 mg/kg, po by open-field test; type: ADME, organism-based; design: dose 3 mg/kg, route oral; settings: in vivo; in short: as §3
Rattus norvegicus [13] = experiment: Plasma concentration in Sprague-Dawley rat at 20 mg/kg, po by open-field test; type: ADME, organism-based; design: dose 20 mg/kg, route oral; settings: in vivo; in short: as §2
Rattus norvegicus [14] = experiment: Plasma concentration in formalin-induced Sprague-Dawley rat at 30 mg/kg, po by open-field test; type: ADME, organism-based; design: dose 30 mg/kg, route oral; settings: in vivo; in short: as §3
Rattus norvegicus [15] = experiment: Plasma concentration in Sprague-Dawley rat at 30 mg/kg, po by open-field test; type: ADME, organism-based; design: dose 30 mg/kg, route oral; settings: in vivo; in short: as §2

Papp (LLC-PK1 [1])	solubility [2]	solubility [3]	Papp (LLC-PK1 [4])	solubility [5]	AUC [6]	bioavailability [7]	concentration (Rattus norvegicus [8])	concentration (Rattus norvegicus [9])	concentration (Rattus norvegicus [10])	Cp(f) (Plasma)	concentration (Rattus norvegicus [11])	concentration (Rattus norvegicus [12])	concentration (Rattus norvegicus [13])	concentration (Rattus norvegicus [14])	concentration (Rattus norvegicus [15])	SMILES
29.3 ×10⁻⁶ cm/s	1 µg/mL (≈ 2.77 µM)	31 µg/mL (≈ 86 µM)	29.3 ×10⁻⁶ cm/s	42 µg/mL (≈ 117 µM)	126 ng·h/mL	–	–	–	–	–	–	–	–	–	–	CC(=O)Nc1cccc(Nc2ncnc(N3CCc4ccccc4C3)n2)c1
26.1 ×10⁻⁶ cm/s	11 µg/mL (≈ 27.2 µM)	110 µg/mL (≈ 272 µM)	26.1 ×10⁻⁶ cm/s	> 200 µg/mL	–	52%	–	–	–	–	–	–	–	–	–	CC(=O)Nc1cccc(Nc2ncnc(N3CCC(Oc4ccccc4)CC3)n2)c1
22.2 ×10⁻⁶ cm/s	15 µg/mL (≈ 35.8 µM)	86 µg/mL (≈ 205 µM)	22.2 ×10⁻⁶ cm/s	157 µg/mL (≈ 375 µM)	–	19%	–	–	–	–	–	–	–	–	–	CC(=O)Nc1cccc(Nc2ncnc(N3CCC(OCc4ccccc4)CC3)n2)c1
–	–	–	–	–	–	27%	–	–	–	–	–	–	–	–	–	CC(=O)Nc1cccc(Nc2ncnc(N3CCC(OCc4ccc(C(F)(F)F)cc4)CC3)n2)c1C
–	–	–	–	–	–	67%	1400 nM	1400 nM	500 nM	14 nM	3200 nM	500 nM	2900 nM	4400 nM	5400 nM	CC(=O)Nc1cccc(Nc2ncnc(N3CCC(OCc4ccc(OC(F)(F)F)cc4)CC3)n2)c1C
